ChEMBL document CHEMBL2062426 (J Med Chem, 2012)

Experiments:
[1] = biological target: 72 kDa type IV collagenase (Homo sapiens, UniProt P08253); assay: Inhibition of MMP2 using (7-methoxycoumarin-4-yl)acetyl-Pro-Leu-Gly-Leu-(3-(2,4-dinitrophenyl)-L-2,3-diaminopropionyl)Ala-Arg-NH2 as substrate incubated for 30 mins prior to substrate addition measured for 10 mins by fluorometry
[2] = biological target: Matrix metalloproteinase-9 (Homo sapiens, UniProt P14780); assay: Inhibition of MMP9 using (7-methoxycoumarin-4-yl)acetyl-Pro-Leu-Gly-Leu-(3-(2,4-dinitrophenyl)-L-2,3-diaminopropionyl)Ala-Arg-NH2 as substrate incubated for 30 mins prior to substrate addition measured for 10 mins by fluorometry
Method in brief: (§1)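 Activated MMP-8 or MMP-9 (2 nM) was preincubated with inhibitor (10 pM–1 mM) in 50 mM Tris-HCl pH 7.5 with 0.2 M NaCl, 5 mM CaCl2, 20 μM ZnSO4 and 0.05% Brij 35 at 37 °C for 30 min. Fluorogenic substrate (10 μL of 50 μM into 90 μL) was then added. Rates from the first 10 min were plotted against inhibitor concentration, and values are the mean of three experiments.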

Collagenase 3 = Collagenase 3 (Homo sapiens, UniProt P45452); assay: Inhibition of MMP13 using (7-methoxycoumarin-4-yl)acetyl-Pro-Leu-Gly-Leu-(3-(2,4-dinitrophenyl)-L-2,3-diaminopropionyl)Ala-Arg-NH2 as substrate incubated for 30 mins prior to substrate addition measured for 10 mins by fluorometry
Neutrophil collagenase = Neutrophil collagenase (Homo sapiens, UniProt P22894); assay: Inhibition of MMP8 using (7-methoxycoumarin-4-yl)acetyl-Pro-Leu-Gly-Leu-(3-(2,4-dinitrophenyl)-L-2,3-diaminopropionyl)Ala-Arg-NH2 as substrate incubated for 30 mins prior to substrate addition measured for 10 mins by fluorometry; method in brief: as §1
Neutrophil collagenase, sequence (P22894 whole entry): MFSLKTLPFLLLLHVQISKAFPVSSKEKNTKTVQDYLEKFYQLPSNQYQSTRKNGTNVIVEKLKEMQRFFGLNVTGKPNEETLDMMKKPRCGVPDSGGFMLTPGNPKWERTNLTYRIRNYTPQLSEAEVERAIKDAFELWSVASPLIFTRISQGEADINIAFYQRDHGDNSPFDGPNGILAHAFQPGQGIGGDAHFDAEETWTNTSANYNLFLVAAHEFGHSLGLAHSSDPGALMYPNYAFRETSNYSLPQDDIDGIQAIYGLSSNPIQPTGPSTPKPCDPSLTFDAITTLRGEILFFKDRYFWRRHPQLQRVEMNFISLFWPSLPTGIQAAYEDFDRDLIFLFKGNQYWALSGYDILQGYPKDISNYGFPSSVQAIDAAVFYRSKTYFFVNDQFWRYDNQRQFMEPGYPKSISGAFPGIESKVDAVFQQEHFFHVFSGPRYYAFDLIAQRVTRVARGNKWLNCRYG

72 kDa type IV collagenase, sequence (P08253 whole entry): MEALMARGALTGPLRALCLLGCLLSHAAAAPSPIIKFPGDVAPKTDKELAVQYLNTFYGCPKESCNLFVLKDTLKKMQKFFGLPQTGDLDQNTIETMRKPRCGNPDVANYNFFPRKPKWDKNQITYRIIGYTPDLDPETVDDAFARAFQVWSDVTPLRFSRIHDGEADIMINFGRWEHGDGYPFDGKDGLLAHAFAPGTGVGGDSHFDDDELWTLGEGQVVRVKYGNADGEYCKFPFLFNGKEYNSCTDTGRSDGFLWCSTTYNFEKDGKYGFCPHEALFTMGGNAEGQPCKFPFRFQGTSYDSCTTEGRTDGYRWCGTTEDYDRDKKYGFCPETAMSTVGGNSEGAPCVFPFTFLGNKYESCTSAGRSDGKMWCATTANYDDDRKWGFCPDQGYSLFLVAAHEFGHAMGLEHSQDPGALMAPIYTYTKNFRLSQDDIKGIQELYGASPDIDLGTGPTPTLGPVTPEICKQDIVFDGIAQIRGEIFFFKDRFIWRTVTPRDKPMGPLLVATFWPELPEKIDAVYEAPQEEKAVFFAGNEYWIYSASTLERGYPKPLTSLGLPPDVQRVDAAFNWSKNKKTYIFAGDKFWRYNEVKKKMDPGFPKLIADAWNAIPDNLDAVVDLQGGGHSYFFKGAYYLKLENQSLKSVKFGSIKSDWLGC
Matrix metalloproteinase-9, sequence (P14780 whole entry): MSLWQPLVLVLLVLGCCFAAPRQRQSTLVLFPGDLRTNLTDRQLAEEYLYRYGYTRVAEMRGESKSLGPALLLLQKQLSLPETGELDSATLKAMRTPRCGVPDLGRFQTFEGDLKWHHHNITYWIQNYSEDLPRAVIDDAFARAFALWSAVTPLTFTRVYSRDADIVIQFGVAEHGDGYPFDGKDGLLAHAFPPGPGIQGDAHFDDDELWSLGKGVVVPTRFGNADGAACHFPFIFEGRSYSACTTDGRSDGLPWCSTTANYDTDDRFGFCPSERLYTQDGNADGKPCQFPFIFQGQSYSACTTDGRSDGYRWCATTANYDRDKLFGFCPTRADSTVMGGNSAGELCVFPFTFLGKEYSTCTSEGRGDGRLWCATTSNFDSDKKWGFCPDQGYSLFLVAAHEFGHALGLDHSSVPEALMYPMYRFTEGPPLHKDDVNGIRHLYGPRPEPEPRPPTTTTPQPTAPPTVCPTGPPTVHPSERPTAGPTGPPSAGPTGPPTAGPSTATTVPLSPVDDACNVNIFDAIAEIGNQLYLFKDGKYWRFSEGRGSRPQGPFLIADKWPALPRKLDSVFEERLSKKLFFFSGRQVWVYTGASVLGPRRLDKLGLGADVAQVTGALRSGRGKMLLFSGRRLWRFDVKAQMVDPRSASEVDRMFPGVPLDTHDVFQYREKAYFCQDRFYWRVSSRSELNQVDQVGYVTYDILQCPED

Row | Compound | IC50 [1] | IC50 [2] | IC50 (Collagenase 3) | IC50 (Neutrophil collagenase)
1 | COc1ccc(S(=O)(=O)N(Cc2ccc(OCCOCCOCCOCCOCc3cn(CCOCCOCCOCCF)nn3)cc2)[C@@H](C(=O)NO)C(C)C)cc1 | 4 nM | 5 nM | 4 nM | 5 nM
2 | COc1ccc(S(=O)(=O)N(Cc2ccc(OCCOCCOCCOCCOCc3cn(CCF)nn3)cc2)[C@@H](C(=O)NO)C(C)C)cc1 | 2 nM | 0.6 nM | 6 nM | 0.2 nM
3 | C#CCOCCOCCOCCOCCOc1ccc(CN([C@@H](C(=O)NO)C(C)C)S(=O)(=O)c2ccc(OC)cc2)cc1 | 0.35 nM | 0.37 nM | 0.09 nM | 0.11 nM
4 | COc1ccc(S(=O)(=O)N(Cc2ccc(OCCOCCOCCOCCOCc3cn([C@@H]4O[C@H](CO)[C@@H](O)[C@H](O)[C@H]4F)nn3)cc2)[C@@H](C(=O)NO)C(C)C)cc1 | 30 nM | 43 nM | 18 nM | 58 nM
5 | COc1ccc(S(=O)(=O)N(Cc2ccc(OCCOCCOCCOCCn3cc(COCCOCCOCCOCCOCCF)nn3)cc2)[C@@H](C(=O)NO)C(C)C)cc1 | 4 nM | 3 nM | 1 nM | 3 nM
6 | C#CCN([C@@H](C(=O)NO)C(C)C)S(=O)(=O)c1ccc(OC)cc1 | 5 nM | 2 nM | 10 nM | 14 nM
7 | COc1ccc(S(=O)(=O)N(Cc2cn(CCOS(=O)(=O)c3ccc(C)cc3)nn2)[C@@H](C(=O)NO)C(C)C)cc1 | 107 nM | 7 nM | 5 nM | 8 nM
8 | COc1ccc(S(=O)(=O)N(Cc2cn(CCF)nn2)[C@@H](C(=O)NO)C(C)C)cc1 | 0.13 nM | 0.03 nM | 0.006 nM | 0.02 nM
